From ChEMBL document CHEMBL1828535, “Synthesis and in vitro activity of novel N-3 acylated TSAO-T compounds against HIV-1 and HCV” (Eur J Med Chem, 2011)
The source made the active and inactive calls. No cut-off for these calls is given here.

How the values were obtained:
[1] = Cytotoxicity against human HuH7 cells after 72 hrs; format: cell-based, Huh-7
[2] = system: Human immunodeficiency virus 1; experiment: Antiviral activity against HIV1 harboring reverse transcriptase E138K mutant infected in human CEM cells assessed as inhibition of virus-induced cytopathicity after 4 days; format: functional, organism-based; conditions: CCRF-CEM
Procedure, shortened: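 CEM cells at 4 x 10⁶ cells/mL infected with HIV-1/E138K (RT mutant strain selected under TSAO-m³T) at about 100 CCID₅₀ per mL of cell suspension. Syncytia formation scored microscopically after 4 days. EC₅₀ taken as the concentration inhibiting virus-induced cytopathicity by 50%.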

Hepatitis C virus = experiment: Antiviral activity against HCV2a JFH1 infected in human Huh7 cells assessed as inhibition of viral replication after 72 hrs by luciferase reporter gene assay; format: functional, organism-based, Hepacivirus hominis; conditions: JFH-1, Huh-7, 72 h
[3] = system: Human immunodeficiency virus 1; experiment: Antiviral activity against HIV1 3B infected in human CEM cells assessed as inhibition of virus-induced cytopathicity after 4 days; format: functional, organism-based; conditions: Human immunodeficiency virus 1, 3B, CCRF-CEM, 96 h
Procedure, shortened: (§1)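 CEM cells at 4 x 10⁶/mL infected with HIV-1 IIIB or HIV-2 ROD at ~100 CCID₅₀ per mL of cell suspension; compound present; syncytia formation scored microscopically after 4 days; EC₅₀ = concentration inhibiting virus-induced cytopathicity by 50%.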

[4] = Cytotoxicity against human CEM cells after 4 days; format: cell-based; conditions: CEM (CCRF-CEM) cells
Procedure, shortened: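 CC₅₀ taken as concentration inhibiting CEM cell proliferation by 50%.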

[5] = Chemical stability of the compound in phosphate buffered saline assessed as compound degradation after 72 hrs; format: physicochemical; conditions: buffer
Procedure, shortened: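 Compound held in PBS at 37 °C for 72 h; degradation judged by comparing LCMS spectra before and after incubation.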

[6] = system: Human immunodeficiency virus 2; experiment: Antiviral activity against HIV2 ROD infected in human CEM cells assessed as inhibition of virus-induced cytopathicity after 4 days; format: functional, organism-based; conditions: Human immunodeficiency virus 2, ISOLATE ROD, CCRF-CEM, 96 h; procedure, shortened: as §1

## C[C@@]1(O)[C@H](O)[C@@H](CO)O[C@H]1n1ccc(N)nc1=O
[1]
  CC50 at 72 h: > 33 µM
[2]
  inhibition: inactive
Hepatitis C virus
  EC50: 2.4 µM

## COC(=O)c1cccc(C(=O)n2c(=O)c(C)cn([C@@H]3O[C@H](CO[Si](C)(C)C(C)(C)C)[C@@]4(OS(=O)(=O)C=C4N)[C@H]3O[Si](C)(C)C(C)(C)C)c2=O)c1
[3]
  EC50: 0.041 µM
[1]
  CC50 at 72 h: > 100 µM
[4]
  CC50 at 96 h: 14 µM
[2]
  inhibition: inactive
[5]
  Stability: Stable
[6]
  EC50: ≥ 4 µM
Hepatitis C virus
  EC50: 8.2 µM

## Cc1cn([C@@H]2O[C@H](CO[Si](C)(C)C(C)(C)C)[C@@]3(OS(=O)(=O)C=C3N)[C@H]2O[Si](C)(C)C(C)(C)C)c(=O)n(C(=O)CCCBr)c1=O
[3]
  EC50: 0.052 µM
[1]
  CC50 at 72 h: > 100 µM
[4]
  CC50 at 96 h: 11 µM
[2]
  inhibition: inactive
[5]
  Stability: Stable
[6]
  EC50: ≥ 4 µM
Hepatitis C virus
  EC50: 43 µM

## Cc1cn([C@@H]2O[C@H](CO[Si](C)(C)C(C)(C)C)[C@@]3(OS(=O)(=O)C=C3N)[C@H]2O[Si](C)(C)C(C)(C)C)c(=O)n(C)c1=O
[3]
  EC50: 0.037 µM
[1]
  CC50 at 72 h: > 100 µM
[4]
  CC50 at 96 h: 115 µM
[2]
  inhibition: inactive
[6]
  EC50: > 250 µM
Hepatitis C virus
  EC50: > 100 µM

## COC(=O)n1c(=O)c(C)cn([C@@H]2O[C@H](CO[Si](C)(C)C(C)(C)C)[C@@]3(OS(=O)(=O)C=C3N)[C@H]2O[Si](C)(C)C(C)(C)C)c1=O
[3]
  EC50: 0.07 µM
[1]
  CC50 at 72 h: > 100 µM
[4]
  CC50 at 96 h: > 100 µM
[2]
  inhibition: inactive
[5]
  Stability: Stable
[6]
  EC50: ≥ 100 µM
Hepatitis C virus
  EC50: > 100 µM

## Cc1cn([C@@H]2O[C@H](CO[Si](C)(C)C(C)(C)C)[C@@]3(OS(=O)(=O)C=C3N)[C@H]2O[Si](C)(C)C(C)(C)C)c(=O)n(C(=O)CCCC(=O)N(C)C)c1=O
[3]
  EC50: 0.032 µM
[1]
  CC50 at 72 h: > 100 µM
[4]
  CC50 at 96 h: 9.5 µM
[2]
  inhibition: inactive
[5]
  Stability: Stable
[6]
  EC50: ≥ 4 µM
Hepatitis C virus
  EC50: 4.4 µM

## Cc1cn([C@@H]2O[C@H](CO[Si](C)(C)C(C)(C)C)[C@@]3(OS(=O)(=O)C=C3N)[C@H]2O[Si](C)(C)C(C)(C)C)c(=O)n(C(=O)c2ccccc2)c1=O
[3]
  EC50: 0.049 µM
[1]
  CC50 at 72 h: > 100 µM
[4]
  CC50 at 96 h: 54 µM
[2]
  inhibition: inactive
[5]
  Stability: Stable
[6]
  EC50: ≥ 4 µM
Hepatitis C virus
  EC50: 9.8 µM

## Cc1cn([C@@H]2O[C@H](CO[Si](C)(C)C(C)(C)C)[C@@]3(OS(=O)(=O)C=C3N)[C@H]2O[Si](C)(C)C(C)(C)C)c(=O)n(C(=O)CCCC(N)=O)c1=O
[3]
  EC50: 0.038 µM
[1]
  CC50 at 72 h: > 100 µM
[4]
  CC50 at 96 h: 8.7 µM
[2]
  inhibition: inactive
[5]
  Stability: Stable
[6]
  EC50: ≥ 4 µM
Hepatitis C virus
  EC50: 9 µM

## Cc1cn([C@@H]2O[C@H](CO[Si](C)(C)C(C)(C)C)[C@@]3(OS(=O)(=O)C=C3N)[C@H]2O[Si](C)(C)C(C)(C)C)c(=O)n(C(=O)CCCC(=O)OC(C)(C)C)c1=O
[3]
  EC50: 0.033 µM
[1]
  CC50 at 72 h: > 100 µM
[4]
  CC50 at 96 h: 11 µM
[2]
  inhibition: inactive
[5]
  Stability: Stable
[6]
  EC50: ≥ 4 µM
Hepatitis C virus
  EC50: 11 µM

## Cc1cn([C@@H]2O[C@H](CO[Si](C)(C)C(C)(C)C)[C@@]3(OS(=O)(=O)C=C3N)[C@H]2O[Si](C)(C)C(C)(C)C)c(=O)[nH]c1=O
[1]
  CC50 at 72 h: > 100 µM
[4]
  CC50 at 96 h: 12 µM
[2]
  inhibition: inactive
[6]
  EC50: > 20 µM
Hepatitis C virus
  EC50: 14 µM

## Cc1cn([C@@H]2O[C@H](CO[Si](C)(C)C(C)(C)C)[C@@]3(OS(=O)(=O)C=C3N)[C@H]2O[Si](C)(C)C(C)(C)C)c(=O)n(C(=O)CCCC(=O)OCc2ccccc2)c1=O
[3]
  EC50: 0.04 µM
[1]
  CC50 at 72 h: > 100 µM
[4]
  CC50 at 96 h: 9.2 µM
[2]
  inhibition: inactive
[5]
  Stability: Stable
[6]
  EC50: ≥ 4 µM
Hepatitis C virus
  EC50: 10 µM

## Cc1cn([C@@H]2O[C@H](CO[Si](C)(C)C(C)(C)C)[C@@]3(OS(=O)(=O)C=C3N)[C@H]2O[Si](C)(C)C(C)(C)C)c(=O)n(C(=O)C2CC2)c1=O
[3]
  EC50: 0.042 µM
[1]
  CC50 at 72 h: > 100 µM
[4]
  CC50 at 96 h: 11 µM
[2]
  inhibition: inactive
[5]
  Stability: Stable
[6]
  EC50: ≥ 4 µM
Hepatitis C virus
  EC50: 8.5 µM

## COC(=O)CCCC(=O)n1c(=O)c(C)cn([C@@H]2O[C@H](CO[Si](C)(C)C(C)(C)C)[C@@]3(OS(=O)(=O)C=C3N)[C@H]2O[Si](C)(C)C(C)(C)C)c1=O
[3]
  EC50: 0.054 µM
[1]
  CC50 at 72 h: > 100 µM
[4]
  CC50 at 96 h: 9.9 µM
[2]
  inhibition: inactive
[5]
  Stability: Stable
[6]
  EC50: ≥ 4 µM
Hepatitis C virus
  EC50: 11 µM

## CNC(=O)CCCCn1c(=O)c(C)cn([C@@H]2O[C@H](CO[Si](C)(C)C(C)(C)C)[C@@]3(OS(=O)(=O)C=C3N)[C@H]2O[Si](C)(C)C(C)(C)C)c1=O
[4]
  CC50 at 96 h: 10 µM
[2]
  inhibition: inactive
[6]
  EC50: > 10 µM

## Cc1cn([C@@H]2O[C@H](CO[Si](C)(C)C(C)(C)C)[C@@]3(OS(=O)(=O)C=C3N)[C@H]2O[Si](C)(C)C(C)(C)C)c(=O)n(C(=O)CCCC(=O)NCc2ccccc2)c1=O
[3]
  EC50: 0.052 µM
[1]
  CC50 at 72 h: > 100 µM
[4]
  CC50 at 96 h: 8.8 µM
[2]
  inhibition: inactive
[5]
  Stability: Stable
[6]
  EC50: ≥ 4 µM
Hepatitis C virus
  EC50: 7.6 µM

## CSC(=O)CCCC(=O)n1c(=O)c(C)cn([C@@H]2O[C@H](CO[Si](C)(C)C(C)(C)C)[C@@]3(OS(=O)(=O)C=C3N)[C@H]2O[Si](C)(C)C(C)(C)C)c1=O
[3]
  EC50: 0.037 µM
[1]
  CC50 at 72 h: > 100 µM
[4]
  CC50 at 96 h: 9.9 µM
[2]
  inhibition: inactive
[5]
  Stability: Stable
[6]
  EC50: ≥ 4 µM
Hepatitis C virus
  EC50: 7 µM

## Cc1cn([C@@H]2O[C@H](CO[Si](C)(C)C(C)(C)C)[C@@]3(OS(=O)(=O)C=C3N)[C@H]2O[Si](C)(C)C(C)(C)C)c(=O)n(C(=O)OC(C)(C)C)c1=O
[4]
  CC50 at 96 h: 26 µM
[2]
  inhibition: inactive

## CNC(=O)CCCC(=O)n1c(=O)c(C)cn([C@@H]2O[C@H](CO[Si](C)(C)C(C)(C)C)[C@@]3(OS(=O)(=O)C=C3N)[C@H]2O[Si](C)(C)C(C)(C)C)c1=O
[3]
  EC50: 0.059 µM
[1]
  CC50 at 72 h: > 100 µM
[4]
  CC50 at 96 h: 9.1 µM
[2]
  inhibition: inactive
[5]
  Stability: Stable
[6]
  EC50: ≥ 4 µM
Hepatitis C virus
  EC50: 12 µM
